Read-outs that look alike come from different tables or passages of the source.
Key:
Rat snapshot PK = type: in vivo
Plasmodium berghei = Plasmodium berghei mouse survival model; type: in vivo, Plasmodium berghei (NMRI mice); conditions: for survival (average lifespan after infection): untreated control 6–7 days
How it was run: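 Female NMRI mice (20–22 g), three per group, were infected IV on day 0 with 2 × 10^7 P. berghei GFP ANKA-parasitised erythrocytes. Test compound in 75% PEG300/25% D5W was given orally at 10 mL/kg, either once at 24 h or daily at 24, 48 and 72 h. Parasitemia was measured by flow cytometry at 72 h or 96 h, as % reduction versus untreated controls. Survival was followed to day 30, and cure meant parasite-free survival to day 30.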

Caco-2 = Caco-2 permeability assay; type: in vitro ADME; conditions: for Caco-2 A–B: apical to basolateral; for Caco-2 B–A: basolateral to apical
P. falciparum = experiment: Antiplasmodial activity as quoted in text; type: cell-based, Plasmodium falciparum; conditions: for improvement in potency: on 8,8-dimethyl substitution (33 vs 32; 35 vs 31); for loss/decrease of potency: relative to parent compound (17: 8-methyl; 32: lactam vs 31); for EC50: Plasmodium falciparum, read-out: antiplasmodial activity EC50
How it was run: (§1)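 P. falciparum was grown in O+ erythrocytes and tested in serum-free medium with 0.5% Albumax II. Test compound ran as a 12-point half-log series, top final 10 μM, at 0.3% parasitemia and 2.5% hematocrit, 72 h, 37 °C, low-oxygen gas. Saponin/Triton lysis buffer with SYBR Green was added (24 h, 25 °C), then fluorescence read at 485/530 nm. […] EC50 came from logistic fit, with at least duplicate plates.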

[1] = Caco-2 permeability assay; type: in vitro ADME; conditions: human, Caco-2
P. falciparum strain W2 = experiment: Antiplasmodial proliferation inhibition assay, 384-well, SYBR Green; type: cell-based, Plasmodium falciparum
How it was run: as §1

[2] = Rat full PK / dose escalation PK; type: in vivo; conditions: rat PO, 30 mg/kg vs 10 mg/kg
[3] = In vivo pharmacokinetics in mice; conditions: mouse, plasma
PAMPA assay = type: in vitro ADME; conditions: Table 3
[4] = Metabolic stability in mouse liver microsomes; type: in vitro ADME; conditions: Table 2
P. falciparum strain 3D7 = experiment: Antiplasmodial proliferation inhibition assay, 384-well, SYBR Green; type: cell-based; conditions: Plasmodium falciparum, 3D7, read-out: P. falciparum strain EC50 3D7
How it was run: as §1

[5] = read-out: P. falciparum strain EC50 W2, Table 1, means of two experiments, 72 h incubation
[6] = Wistar, rat, plasma, po, 20 mg/kg

Cc1ccc(Nc2c(-c3ccc(F)cc3)nc3n2CCN(C(=O)C(C)(C)N)C3(C)C)cc1 [Compound 29, 2-Amino-1-(2-(4-fluorophenyl)-8,8-dimethyl-3-(p-tolylamino)-5,6-dihydroimidazo[1,2-a]pyrazin-7(8H)-yl)-2-methylpropan-1-one]
in vivo exposure in rat (Rat snapshot PK; oral, rat snapshot PK): did not exhibit any in vivo exposure
activity (average parasitemia reduction) (Plasmodium berghei; 1 × 30 mg/kg oral, 30 mg/kg): > 99%
survival (average lifespan after infection) (Plasmodium berghei; 3 × 30 mg/kg oral): 18.0 days
Caco-2 A–B (Caco-2): 3.5 cm/s ×10^6
Caco-2 B–A (Caco-2): 2.37 cm/s ×10^6

Cc1ccc(Nc2c(-c3ccc(F)cc3)nc3n2CC(=O)NC3(C)C)cc1 [Compound 33, 2-(4-Fluorophenyl)-8,8-dimethyl-3-(p-tolylamino)-7,8-dihydroimidazo[1,2-a]pyrazin-6(5H)-one]
improvement in potency (P. falciparum): 7 fold

CC(C)(N)C(=O)N1CCn2c(nc(-c3ccc(F)cc3)c2Nc2ccc(F)cc2)C1 [Compound 27, 2-Amino-1-(2-(4-fluorophenyl)-3-((4-fluorophenyl)amino)-5,6-dihydroimidazo[1,2-a]pyrazin-7(8H)-yl)-2-methylpropan-1-one]
Papp A→B [1]: 3.05 ×10⁻⁶ cm/s
Papp B→A [1]: 8.38 ×10⁻⁶ cm/s

(R)-2-Amino-1-(3-(4-chloro-3-fluorophenylamino)-2-(4-fluorophenyl)-8-isopropyl-5,6-dihydroimidazo[1,2-a]pyrazin-7(8H)-yl)ethanone [Compound 20]
EC50 (P. falciparum strain W2; [5]): 202 ± 38 nM

(S)-2-Amino-1-(3-(4-chloro-3-fluorophenylamino)-2-(4-fluorophenyl)-8-isopropyl-5,6-dihydroimidazo[1,2-a]pyrazin-7(8H)-yl)ethanone [Compound 19]
EC50 (P. falciparum strain W2; [5]): 470 ± 130 nM

NCC(=O)N1CCn2c(nc(-c3ccc(F)cc3)c2Nc2ccc(F)cc2)C1 [Compound 15]
Papp A→B [1]: 0.7 ×10⁻⁶ cm/s
Papp B→A [1]: 2.55 ×10⁻⁶ cm/s

(S)-2-Amino-1-(3-(4-chloro-3-fluorophenylamino)-2-(4-fluorophenyl)-8-methyl-5,6-dihydroimidazo[1,2-a]pyrazin-7(8H)-yl)ethanone [Compound 17]
EC50 (P. falciparum strain W2; [5]): 24 ± 1 nM
loss/decrease of potency (P. falciparum): 10 fold

CC(C)(N)C(=O)N1CCn2c(nc(-c3ccc(F)cc3)c2Nc2ccc(F)cc2)C1(C)C [Compound 28, 2-Amino-1-(2-(4-fluorophenyl)-3-(4-fluorophenylamino)-8,8-dimethyl-5,6-dihydroimidazo[1,2-a]pyrazin-7(8H)-yl)-2-methylpropan-1-one]
Caco-2 A–B (Caco-2): 1.2 cm/s ×10^6
Caco-2 B–A (Caco-2): 0.97 cm/s ×10^6

CC1(C)c2nc(-c3ccc(F)cc3)c(Nc3ccc(F)cc3)n2CCN1C(=O)CN [Compound 22, 2-Amino-1-(2-(4-fluorophenyl)-3-(4-fluorophenylamino)-8,8-dimethyl-5,6-dihydroimidazo[1,2-a]pyrazin-7(8H)-yl)ethanone]
activity (average parasitemia reduction) (Plasmodium berghei; 1 × 30 mg/kg oral, 30 mg/kg): > 99%
efficacy of substituted vs unsubstituted piperazine core (ED99) (Plasmodium berghei; compound 22 vs compound 1): ~10 fold
increase in AUC [2]: 7 fold
increase in bioavailability [2]: 2 fold
Caco-2 A–B (Caco-2): 1.26 cm/s ×10^6
Caco-2 B–A (Caco-2): 2.99 cm/s ×10^6
Cmax ([3]; oral, 2 mg/kg): ~75 nM

Cc1ccc(Nc2c(-c3ccc(F)cc3)nc3n2CC(=O)NC3)cc1 [Compound 32, 2-(4-Fluorophenyl)-3-(p-tolylamino)-7,8-dihydroimidazo[1,2-a]pyrazin-6(5H)-one]
Caco-2 A–B (Caco-2): 15 cm/s ×10^6
Caco-2 B–A (Caco-2): 14.37 cm/s ×10^6
loss/decrease of potency (P. falciparum): ~7 fold

Cc1ccc(Nc2c(-c3ccc(F)cc3)nc3n2CCNC3)cc1 [Compound 31, 2-(4-Fluorophenyl)-N-(p-tolyl)-5,6,7,8-tetrahydroimidazo[1,2-a]pyrazin-3-amine]
Caco-2 A–B (Caco-2): 8.2 cm/s ×10^6
Caco-2 B–A (Caco-2): 2.36 cm/s ×10^6
EC50 (P. falciparum): 160 to 400 nM

Cc1ccc(Nc2c(-c3ccc(F)cc3)nc3n2CCNC3(C)C)cc1 [Compound 35, 2-(4-Fluorophenyl)-8,8-dimethyl-N-p-tolyl-5,6,7,8-tetrahydroimidazo[1,2-a]pyrazin-3-amine]
Caco-2 A–B (Caco-2): 15.56 cm/s ×10^6
Caco-2 B–A (Caco-2): 6.96 cm/s ×10^6
EC50 (P. falciparum): ~10 nM
improvement in potency (P. falciparum): ~10 fold

CC1(C)c2nc(-c3ccc(F)cc3)c(Nc3ccc(F)c(F)c3)n2CCN1C(=O)CN [Compound 24, 2-Amino-1-(3-((3,4-difluorophenyl)amino)-2-(4-fluorophenyl)-8,8-dimethyl-5,6-dihydroimidazo[1,2-a]pyrazin-7(8H)-yl)ethanone]
activity (average parasitemia reduction) (Plasmodium berghei; 1 × 30 mg/kg oral, 30 mg/kg): > 99%
Caco-2 A–B (Caco-2): 0.61 cm/s ×10^6
Caco-2 B–A (Caco-2): 1.3 cm/s ×10^6

2-Amino-1-(3-(4-chloro-3-fluorophenylamino)-2-(4-fluorophenyl)-8,8-dimethyl-5,6-dihydroimidazo[1,2-a]pyrazin-7(8H)-yl)ethanone [Compound 21]
EC50 (P. falciparum strain W2; [5]): 24 ± 1 nM

CC1(C)NC(=O)Cn2c1nc(-c1ccc(F)cc1)c2Nc1ccc(Cl)c(F)c1 [Compound 34, 3-(4-Chloro-3-fluorophenylamino)-2-(4-fluorophenyl)-8,8-dimethyl-7,8-dihydro imidazo[1,2-a]pyrazin-6(5H)-one]
PAMPA, measured as percentage absorbed (PAMPA assay): 97.1%
AUC(0–5 h)/dose (Rat snapshot PK; PO, Wistar rat): 5.07 (min·μg/mL)/(mg/kg)
AUC(0-t) (Rat snapshot PK; [6]): 2.1 µM·h
Cmax (Rat snapshot PK; [6]): 504 nM
mouse microsome hepatic extraction ratio [4]: 0.61
activity (average parasitemia reduction) (Plasmodium berghei; 1 × 30 mg/kg oral): 47.0%
survival (average lifespan after infection) (Plasmodium berghei; 1 × 30 mg/kg oral): 6.3 days
activity (average parasitemia reduction) (Plasmodium berghei; 1 × 100 mg/kg oral): 97.0%
survival (average lifespan after infection) (Plasmodium berghei; 1 × 100 mg/kg oral): 6.7 days
activity (average parasitemia reduction) (Plasmodium berghei; 3 × 30 mg/kg oral): 66.0%
survival (average lifespan after infection) (Plasmodium berghei; 3 × 30 mg/kg oral): 7.0 days
EC50 (P. falciparum strain W2; Plasmodium falciparum, W2, read-out: P. falciparum strain EC50 W2): 65 ± 3 nM
EC50 (P. falciparum strain 3D7): 36 ± 2 nM
Papp A→B [1]: 3.22 ×10⁻⁶ cm/s
Papp B→A [1]: 3.35 ×10⁻⁶ cm/s
AUC(0-t) ([3]; male, Balb/c, iv, 5 mg/kg): 16.5 µM·h
Vd ([3]; male, Balb/c, iv, 5 mg/kg): 2.7 L/kg
clearance ([3]; male, Balb/c, iv, 5 mg/kg): 12.5 mL/min/kg
half-life ([3]; male, Balb/c, iv, 5 mg/kg): 168 min
bioavailability ([3]; male, Balb/c, oral, 20 mg/kg): 77%
AUC(0-t) ([3]; male, Balb/c, po, 20 mg/kg): 50.6 µM·h
Cmax ([3]; male, Balb/c, po, 20 mg/kg): 3650 nM
Tmax ([3]; male, Balb/c, po, 20 mg/kg): 1 h
half-life ([3]; male, Balb/c, po, 20 mg/kg): 163 min

(R)-2-Amino-1-(3-(4-chloro-3-fluorophenylamino)-2-(4-fluorophenyl)-8-methyl-5,6-dihydroimidazo[1,2-a]pyrazin-7(8H)-yl)ethanone [Compound 18]
EC50 (P. falciparum strain W2; [5]): 29 ± 3 nM
